Laboratory results taken from ChEMBL document CHEMBL3271979, “Inhibition of solid tumors by nitrosoureas. 1. Lewis lung carcinoma” (1977).
Activity calls are given as the source filed them. The calls are words filed in the database; no cut-off is given here.

Test system: Mus musculus
Experiment: Antitumor activity against mouse advanced Lewis lung carcinoma allografted in BDF1 mouse assessed as disease cure at 45 mg/kg, ip administered as single dose on 7th day post-tumor implantation measured for 80 days post-drug treatment
Type: functional, organism-based
Set-up: dose 45 mg/kg
Settings: not given
Method in brief: (§1)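 BDF1 mice (C57Blk/6 × DBA/2) implanted sc by trocar with Lewis lung tumor fragments of about 40 mg, taken only from bacteriologically sterile donor tumors. Mice bearing tumors of about 400 mg (day 6-7) were selected. Each received a single ip dose on day 7, at or below the LD10 in normal mice. Groups were of 10 mice. Tumor weight was taken from calipers as w = ab²/2, measured at least twice weekly. Matched non-tumor mice served as toxicity controls.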

SMILES | Activity
CCOC(=O)[C@H]1CCC[C@@H](NC(=O)N(CCCl)N=O)C1 (relative stereo) | inactive

Test system: Mus musculus
Experiment: Antitumor activity against mouse advanced Lewis lung carcinoma allografted in BDF1 mouse assessed as disease cure at 30 mg/kg, ip administered as single dose on 7th day post-tumor implantation measured for 80 days post-drug treatment
Type: functional, organism-based
Set-up: dose 30 mg/kg
Settings: not given
Method in brief: as §1

SMILES | Activity
CCOC(=O)[C@H]1CCC[C@@H](NC(=O)N(CCCl)N=O)C1 (relative stereo) | inactive

Test system: Mus musculus
Experiment: Antitumor activity against mouse advanced Lewis lung carcinoma allografted in BDF1 mouse assessed as disease cure at 36 mg/kg, ip administered as single dose on 7th day post-tumor implantation measured for 80 days post-drug treatment
Type: functional, organism-based
Set-up: dose 36 mg/kg
Settings: not given
Method in brief: as §1

SMILES | Activity
CC(=O)O[C@H]1CC[C@H](NC(=O)N(CCCl)N=O)CC1 | inactive
O=NN(CCF)C(=O)NC1CCSCC1 | inactive

Test system: not listed separately
Experiment: Antitumor activity against mouse advanced Lewis lung carcinoma allografted in BDF1 mouse assessed as increase in host life span at 36 mg/kg, ip administered as single dose on 7th day post-tumor implantation
Type: functional
Settings: route intraperitoneal
Method in brief: (§2)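 BDF1 mice (C57Blk/6 × DBA/2) implanted sc by trocar with about 40 mg Lewis lung tumor fragments from bacteriologically sterile donors. Advanced-disease groups held tumors of about 400 mg by day 6-7, sized by caliper (w = ab²/2). Single ip injection on day 7, in water or saline vehicle, at or below the LD10 in normal mice. Tumors measured at least twice weekly.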

SMILES | ILS at 36 mg/kg [%]
CC(=O)O[C@H]1CC[C@H](NC(=O)N(CCCl)N=O)CC1 | 34
O=NN(CCF)C(=O)NC1CCSCC1 | 87

Test system: not listed separately
Experiment: Antitumor activity against mouse advanced Lewis lung carcinoma allografted in BDF1 mouse assessed as increase in host life span at 45 mg/kg, ip administered as single dose on 7th day post-tumor implantation
Type: functional
Settings: route intraperitoneal
Method in brief: as §2

SMILES | ILS at 45 mg/kg [%]
CCOC(=O)[C@H]1CCC[C@@H](NC(=O)N(CCCl)N=O)C1 (relative stereo) | 0
O=NN(CCF)C(=O)N[C@H]1CC[C@H](C(=O)O)CC1 | 60

Test system: not listed separately
Experiment: Antitumor activity against mouse advanced Lewis lung carcinoma allografted in BDF1 mouse assessed as increase in host life span at 30 mg/kg, ip administered as single dose on 7th day post-tumor implantation
Type: functional
Settings: route intraperitoneal
Method in brief: as §2

SMILES | ILS at 30 mg/kg [%]
CCOC(=O)[C@H]1CCC[C@@H](NC(=O)N(CCCl)N=O)C1 (relative stereo) | 62

Test system: Mus musculus
Experiment: Antitumor activity against mouse advanced Lewis lung carcinoma allografted in BDF1 mouse assessed as complete regression of established tumor at 30 mg/kg, ip administered as single dose on 7th day post-tumor implantation
Type: functional, organism-based
Set-up: dose 30 mg/kg
Settings: not given
Method in brief: as §1

SMILES | inhibition
CCOC(=O)[C@H]1CCC[C@@H](NC(=O)N(CCCl)N=O)C1 (relative stereo) | inactive

Test system: Mus musculus
Experiment: Antitumor activity against mouse advanced Lewis lung carcinoma allografted in BDF1 mouse assessed as complete regression of established tumor at 36 mg/kg, ip administered as single dose on 7th day post-tumor implantation
Type: functional, organism-based
Set-up: dose 36 mg/kg
Settings: not given
Method in brief: as §1

SMILES | inhibition
CC(=O)O[C@H]1CC[C@H](NC(=O)N(CCCl)N=O)CC1 | inactive

Test system: Mus musculus
Experiment: Antitumor activity against mouse early Lewis lung carcinoma allografted in ip dosed BDF1 mouse assessed as disease cure administered as single dose on 1 or 2 days post-tumor implantation measured for 80 days post-drug treatment
Type: functional
Settings: not given
Method in brief: (§3)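 BDF1 mice implanted sc by trocar with ~40 mg Lewis lung fragments from sterile donor tumors. A single ip dose was given on day 1 or 2 after implant, in water or saline vehicle. Cures were scored in animals observed for at least 80 days after treatment. Drug-toxicity controls were matched non-tumor-bearing mice monitored for body weight and deaths.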

SMILES | Activity
C[C@H]1S(=O)(=O)C[C@H](NC(=O)N(CCCl)N=O)CS1(=O)=O | inactive
CCCCCC(C)NC(=O)N(CCCl)N=O (stereo unspecified) | inactive

Test system: Mus musculus
Experiment: Antitumor activity against mouse early Lewis lung carcinoma allografted in ip dosed BDF1 mouse administered as single dose on 1 or 2 days post-tumor implantation measured for 80 days post-drug treatment
Type: functional, organism-based
Settings: not given
Method in brief: as §3

SMILES | Activity
C[C@H]1S(=O)(=O)C[C@H](NC(=O)N(CCCl)N=O)CS1(=O)=O | inactive
CO[C@H]1CC[C@@H](NC(=O)N(CCCl)N=O)CC1 | inactive
CCCCCC(C)NC(=O)N(CCCl)N=O (stereo unspecified) | inactive

Test system: not listed separately
Experiment: Ratio of ED50 for antitumor activity against mouse L1210 cells allografted in ip dosed mouse to LD10 for mouse
Settings: not given

SMILES | Ratio
C[C@H]1S(=O)(=O)C[C@H](NC(=O)N(CCCl)N=O)CS1(=O)=O | 0.4

Test system: L1210
Experiment: Antitumor activity against mouse L1210 cells allografted in ip dosed mouse assessed as disease cure administered as single dose
Type: functional, organism-based
Settings: not given

SMILES | Activity
CCCCCC(C)NC(=O)N(CCCl)N=O (stereo unspecified) | inactive

Test system: Mus musculus
Experiment: Antitumor activity against mouse advanced Lewis lung carcinoma allografted in ip dosed BDF1 mouse assessed as complete regression of established tumor administered as single dose on day 6 or 7 post-tumor implantation
Type: functional, organism-based
Settings: not given
Method in brief: as §1

SMILES | inhibition
C[C@H]1S(=O)(=O)C[C@H](NC(=O)N(CCCl)N=O)CS1(=O)=O | inactive
CCOC(=O)[C@H]1CCC[C@@H](NC(=O)N(CCCl)N=O)C1 (relative stereo) | Active
CC(=O)O[C@H]1CC[C@H](NC(=O)N(CCCl)N=O)CC1 | inactive
O=NN(CCF)C(=O)NC1CCSCC1 | inactive
CCCCCC(C)NC(=O)N(CCCl)N=O (stereo unspecified) | inactive

Test system: Mus musculus
Experiment: Antitumor activity against mouse advanced Lewis lung carcinoma allografted in ip dosed BDF1 mouse assessed as disease cure administered as single dose on day 6 or 7 post-tumor implantation
Type: functional, organism-based
Settings: not given
Method in brief: as §1

SMILES | Activity
CCOC(=O)[C@H]1CCC[C@@H](NC(=O)N(CCCl)N=O)C1 (relative stereo) | inactive
CC(=O)O[C@H]1CC[C@H](NC(=O)N(CCCl)N=O)CC1 | inactive
O=NN(CCF)C(=O)N[C@H]1CC[C@H](C(=O)O)CC1 | Active
O=NN(CCF)C(=O)NC1CCSCC1 | inactive

Test system: not listed separately
Experiment: Antitumor activity against mouse advanced Lewis lung carcinoma allografted in ip dosed BDF1 mouse assessed as increase in host lifespan administered as single dose on day 6 or 7 post-tumor implantation
Type: functional
Settings: not given
Method in brief: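 Advanced Lewis lung model: about 40 mg fragments implanted sc by trocar into BDF1 mice, and mice with tumors of about 400 mg (day 6-7) selected. Tumor weight from calipers, w = ab²/2. Agent given as one ip dose in distilled water or physiological saline. Nontumor-bearing mice received matching doses as toxicity controls.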

SMILES | ILS [%]
C[C@H]1S(=O)(=O)C[C@H](NC(=O)N(CCCl)N=O)CS1(=O)=O | <25
CC(=O)O[C@H]1CC[C@H](NC(=O)N(CCCl)N=O)CC1 | >25
O=NN(CCF)C(=O)NC1CCSCC1 | >25
CCCCCC(C)NC(=O)N(CCCl)N=O (stereo unspecified) | <25
